# Screening data deposited in PubChem BioAssay by The Scripps Research Institute Molecular Screening Center.
# OX1R antag-1: antagonists of human orexin 1 receptor | inhibition, % at 5 µM | O43613 | AID 434989 | CHO/OX1R cells, Fluo-8 calcium fluorescence, orexin A | 330,000 compounds, 0.43% hits;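 active means inhibition above its plate's threshold, mean inhibition of all tested compounds on the plate plus 3 SD, cut at about 37% in these data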;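 further: 0% = orexin A challenge wells and 100% = SB-334867-A antagonist wells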
# Target sequence (O43613 whole entry, looked up): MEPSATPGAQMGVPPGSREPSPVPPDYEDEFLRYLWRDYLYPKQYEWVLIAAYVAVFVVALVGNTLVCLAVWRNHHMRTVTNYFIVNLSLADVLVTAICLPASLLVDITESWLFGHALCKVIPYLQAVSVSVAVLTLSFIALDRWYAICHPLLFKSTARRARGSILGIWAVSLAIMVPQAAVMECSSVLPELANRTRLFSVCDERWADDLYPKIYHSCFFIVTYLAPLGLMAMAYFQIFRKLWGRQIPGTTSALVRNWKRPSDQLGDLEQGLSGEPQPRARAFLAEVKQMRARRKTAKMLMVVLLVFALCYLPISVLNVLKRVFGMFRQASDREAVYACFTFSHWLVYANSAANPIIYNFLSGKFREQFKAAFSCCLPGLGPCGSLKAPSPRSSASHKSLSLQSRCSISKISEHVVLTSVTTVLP
# CHO parental Ca: counter-screen: ATP calcium response change in parental CHO cells. inhibition, % at 5.6 µM. 330,000 compounds, 0.63% hits. parental CHO-K1, ATP-induced calcium, Fluo-8 fluorescence. AID 463079;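 active means inhibition above that plate's mean sample inhibition plus 3 SD, cut at about 26% in these data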;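 further: 0% = ATP-challenged DMSO wells and 100% = DMSO wells without ATP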
#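 Assay system: untransfected parental CHO cell line. Also added: ATP agonist challenge. Dosing: one dose, 5.6 µM nominal. Measured by: Fluo-8 fluorescence. Read-out: % inhibition. Benchmarks: ATP wells versus no-ATP DMSO wells. Repeats: no replicates.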
# OX1R antag-2: blocks the human orexin 1 receptor | OX1R-expressing cells, FRET antagonist read-out | inhibition, % at 6.6 µM | 330,000 compounds, 1.8% hits; in the data active means inhibition mostly above about 38%, no sharp cut-off; inactive means mostly below about 40%;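 further: 0% = agonist challenge alone and 100% = reference antagonist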
# TRPML3 agonist: activates the human TRPML3 channel; HEK293 TRPML3-YFP, Fluo-8 calcium fluorescence; 100% = the carbachol control signal; activation, % at 3 µM; Q8TDD5; 220,000 compounds, 0.29% hits;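 active means activation above its plate's cutoff, the mean activation of the plate's test wells plus 3 SD, cut at about 12% in these data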;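 further: 0% = DMSO only wells and 100% = carbachol wells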
#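 Test system: HEK293 cells stably carrying human TRPML3-YFP; Doses: single dose, 3 µM final nominal compound, 0.3% DMSO final; Schedule: dye loading 1 h 37 °C then 30 min ambient, 125 s read; Technique: Fluo-8 calcium fluorescence; Benchmarks: high control carbachol 87 µM, low control DMSO.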
# TRPN1 ag: zebrafish TRPN1 (NompC) channel agonism. activation, % at 3 µM. HEK293 zebrafish TRPN1-YFP, Fluo-8 calcium fluorescence; 100% = response to 87 µM carbachol. AID 1424. 220,000 compounds, 0.18% hits;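 active means activation above its plate's cutoff, the mean activation of test wells on that plate plus 3 SD, cut at about 19% in these data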;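 further: 0% = DMSO alone and 100% = 87 µM carbachol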
#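 Material: zebrafish TRPN1-YFP in HEK293 cells; Doses: single test compound dose, 3 µM nominal, 0.3% DMSO; Timing: dye loading 1 h at 37 °C, then 30 min room temperature; Technique: intracellular calcium fluorescence with Fluo-8; Benchmarks: high carbachol 87 µM, low DMSO alone.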
# * marks the source's active call; other numbers are inactive results; / = not tested or not shown. Sampled rows, rich in hits. Any-hit rate of the full collection: about 2.5%.
SMILES,OX1R antag-1,CHO parental Ca,OX1R antag-2,TRPML3 agonist,TRPN1 ag
O=C(O)Cc1sc(NC2CCCCC2)nc1-c1ccc(Cl)cc1,15.8,32.6*,5.6,/,/
CC(=O)Nc1ccc([N+](=O)[O-])cn1,-16.8,-7.3,75.7*,-0.1,1.4
N#Cc1cc2ccccc2nc1SCc1ccccn1,17.9,1.0,49.1*,8.8,7.3
O=C(CSc1ccc2ccccc2n1)NCc1ccc2c(c1)OCO2,-6.2,-26.8,53.5*,0.3,-1.7
CCOc1ccc(S(=O)(=O)N(C)C2CCCCC2)cc1,-24.6,-13.9,13.5,/,/
CC1(C2CC2)NC(=O)N(CC(=O)N2CCN(c3cccc(C(F)(F)F)c3)CC2)C1=O (centres undefined),-0.8,4.8,17.6,/,/
CC1=CC(C)(C)N(S(=O)(=O)c2ccc(F)cc2)c2ccccc21,-13.9,-17.4,28.9,3.9,-1.1
CCOC(=O)c1cccc(NC(=O)CCS(=O)(=O)c2cccc3nsnc23)c1,-34.3,-25.0,69.1,0.1,-0.8
COP(=O)(OC)C(Nc1ccc([N+](=O)[O-])cc1)c1ccccc1 (centres undefined),-6.9,-19.3,11.4,0.8,2.0
Cc1cc(C)c(N=C2C(=O)Nc3ccccc32)c(C)c1,7.9,-5.8,37.8*,/,/
Cc1ccc(S(C)(=O)=O)cc1C(=O)NC(C)C1CC2CCC1C2 (centres undefined),-43.1,-9.8,3.3,/,/
O=C(O)CNC(=O)c1ccc(Sc2ccccc2)c([N+](=O)[O-])c1,-4.8,-0.4,64.0*,0.3,-0.1
CCCCOC(=O)Cn1c(=O)n(CC(=O)OCCCC)c2ccccc21,-23.4,-8.4,30.8,0.0,-1.6
CCCCCCCc1nc2sc3c(c2c(=O)n1N)CC(C)(C)OC3,-7.6,-8.1,12.7,1.1,0.0
COC(=O)/C(=C\c1ccc([N+](=O)[O-])o1)NC(=O)c1ccccc1,-3.6,1.7,69.2*,1.2,0.3
COc1ccc(NC(=O)[C@@H]2CCCN2S(=O)(=O)c2ccccc2F)cc1S(=O)(=O)N1CCCCC1,23.3,-20.2,32.5,/,/
O=C(Nc1cccc(Cl)c1)Nc1c[nH]c(=O)[nH]c1=O,-23.4,-1.1,4.7,/,/
COc1ccc(C)cc1S(=O)(=O)NNc1nc(C)cc(C)n1,-11.0,-2.4,22.9,/,/
O=S(=O)(c1ccccc1)N1CCCc2ccccc21,-13.6,3.3,16.8,/,/
COc1ccc(OC)c(N(CC(=O)NC2CC3CCC2C3)S(=O)(=O)c2ccccc2)c1 (centres undefined),-41.1,-39.8,46.3*,/,/
COC(=O)c1ccc(NC(=O)Nc2cccc(F)c2)cc1,-3.3,22.5,55.3,9.7,19.4*
COc1ccc(Cc2nnc(SCC(=O)Nc3ccc(N4CCOCC4)cc3)n2C)cc1,-20.5,-0.6,8.4,/,/
COc1cc2c(cc1OC)C(COc1ccc([N+](=O)[O-])cc1)N(C(C)=O)CC2 (centres undefined),-14.2,-5.0,1.1,/,/
Cc1cccc(NS(=O)(=O)c2cccc3nsnc23)c1,-4.2,6.9,31.3,-0.3,-1.1
O=C(Nc1ccc(S(=O)(=O)N2CCCC2)cc1)c1ccc([N+](=O)[O-])o1,-5.8,-4.2,34.2*,/,/
SMILES,OX1R antag-1,CHO parental Ca,OX1R antag-2,TRPML3 agonist,TRPN1 ag
O=C(COC(=O)c1ccc(O)cc1)Nc1ccccc1-c1ccccc1,28.8,42.9*,45.3,1.1,4.8
CCOC(=O)c1ccc(NS(=O)(=O)c2cccc3nsnc23)cc1,0.6,-22.9,63.4,-0.5,-0.4
CC(C)=CC1C(C(=O)Nc2ccc(S(=O)(=O)N3CCOCC3)cc2)C1(C)C (centres undefined),-14.9,-11.9,27.2,/,/
O=C(CNC(=O)c1ccccc1)N=Nc1c(O)[nH]c2ccc(Br)cc12,-17.9,-3.4,20.9,/,/
CN1C(=O)c2cccc3c(S(=O)(=O)Nc4ccccn4)ccc1c23,-24.8,-13.8,68.0*,0.4,0.7
COc1ccc(NC(=O)Nc2cccc([N+](=O)[O-])c2)cc1Cl,29.1,5.5,73.8*,7.0,15.7
CC(C)OCCCNC(=O)c1cccc(NC(=O)c2ccccc2)c1,0.1,-16.8,12.8,0.8,1.3
O=C(O)C1CCCC[C@H]1C(=O)Nc1ncc([N+](=O)[O-])s1 (some centres undefined),-8.7,-7.3,65.5*,/,/
